Assay results: article PMC2920599 (Journal of medicinal chemistry, 2010)
Where a name gives a salt, the structure may show the parent alone. Read-outs that look alike come from different tables or passages of the source.

Experiments:
NSCLC = assay: NCI 60 cell panel, five-concentration assay, NSCLC subpanel; type: cell-based; details: total growth inhibition; 48 h exposure
full NCI 60 cell panel [1] = details: for GI50: read-out: GI50 MG-MID (mean GI50)
CNS = assay: NCI 60 cell panel, five-concentration assay, CNS subpanel; type: cell-based; details: total growth inhibition; 48 h exposure
Colon = assay: NCI 60 cell panel, five-concentration assay, colon subpanel; type: cell-based; details: total growth inhibition; 48 h exposure
Breast = assay: NCI 60 cell panel, five-concentration assay, breast subpanel; type: cell-based; details: total growth inhibition; 48 h exposure
Leukemia = assay: NCI 60 cell panel, five-concentration assay, leukemia subpanel; type: cell-based; details: total growth inhibition; 48 h exposure
Melanoma = assay: NCI 60 cell panel, five-concentration assay, melanoma subpanel; type: cell-based; details: total growth inhibition; 48 h exposure
Ovarian = assay: NCI 60 cell panel, five-concentration assay, ovarian subpanel; type: cell-based; details: total growth inhibition; 48 h exposure
Prostate = assay: NCI 60 cell panel, five-concentration assay, prostate subpanel; type: cell-based; details: total growth inhibition; 48 h exposure
Renal = assay: NCI 60 cell panel, five-concentration assay, renal subpanel; type: cell-based; details: total growth inhibition; 48 h exposure
MCF-7 cells = assay: Cell cycle analysis of MCF-7 cells by flow cytometry; type: cell-based, human; details: 200 nM, 24 and 48 h
[2] = tested on: MCF-7 breast cancer cells; assay: Growth and death of MCF-7 cells; type: cell-based, human; details: 200 nM, viable cells counted daily
Method in brief: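 MCF-7 cells grown in RPMI 1640 with 10% FBS and 2 mM L-glutamine at 37°C, 5% CO2. Plated at 2×10^4 cells/cm2; compound added 24 h later from 10 mmol/L DMSO working solutions, with DMSO-only controls. Cells harvested with 0.11% trypsin/0.02% EDTA and counted; viability by trypan blue exclusion. Treated vs control compared by Student t-test, P<0.05.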

ERK1/2 = assay: Western blotting of ERK1/2 phosphorylation in MCF-7 cells; type: cell-based, human; details: 5 μM, 20 h
Method in brief: (§1)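 MCF-7 cells treated 20 h, then collected in 20 mM HEPES pH 7.5 with 5 mM DTT, 2 mM EDTA, 0.1% CHAPS, 0.1% Triton X-100 and protease inhibitors, and freeze-thawed twice. Extracts run on SDS-PAGE at 80 μg protein/lane and immunoblotted for total and phosphorylated ERK1/2 and Akt, p53, p21 and β-actin. Blots representative of at least three experiments.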

Akt = assay: Western blotting of Akt phosphorylation in MCF-7 cells; type: cell-based, human; details: 5 μM, 20 h
Method in brief: as §1

p53 = assay: Western blotting of p53 in MCF-7 cells; type: cell-based, human; details: 5 μM; for p53 expression: 20 h
p21 = assay: Western blotting of p21 in MCF-7 cells; type: cell-based, human; details: 5 μM, 24 h
Bax = Bax content in MCF-7 cells; type: cell-based, human
Method in brief: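 MCF-7 cells seeded at 1×10^4 cells/cm2 on glass coverslips and treated. Then fixed in 3% p-formaldehyde, washed with 0.1 M glycine in PBS, and permeabilised in 70% ice-cold ethanol. Stained 1 h at room temperature with mouse monoclonal anti-Bax, then FITC anti-mouse IgG for 1 h, with propidium iodide for nuclei. Confocal imaging used sequential 488 and 568 nm excitation; image representative of three experiments.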

[3] = tested on: female athymic nude mouse; details: in vivo, ip
full NCI 60 cell panel [4] = assay: cells; details: Homo sapiens, 48 h, read-out: GI50 MG-MID (mean GI50)
[5] = calculated panel mean, 48 h exposure
[6] = read-out: LC50 MG-MID (mean LC50), calculated panel mean, 48 h exposure

SMILES	TGI NSCLC (NSCLC) [µM]	CC50 (full NCI 60 cell panel [1]) [µM]	TGI MG-MID (mean TGI) (full NCI 60 cell panel [1]; [5]) [µM]	TGI CNS (CNS) [µM]	TGI Colon (Colon) [µM]	TGI Breast (Breast) [µM]	TGI Leukemia (Leukemia) [µM]	TGI Melanoma (Melanoma) [µM]	TGI Ovarian (Ovarian) [µM]	TGI Prostate (Prostate) [µM]	TGI Renal (Renal) [µM]	GI50 (full NCI 60 cell panel [1]; [5]) [µM]	other results
COc1cc2c(/C=C3/C(=O)Nc4ccc(Br)cc43)c(Cl)[nH]c2cc1C [Compound 4]	14.13	39.8	9.33	8.91	6.76	10.47	6.17	9.55	8.13	7.94	10.96		
COc1cc2c(/C=C3/C(=O)Nc4cc(Cl)ccc43)c(Cl)[nH]c2cc1C [Compound 7]	11.48		6.61	4.37	3.55	2.63	4.79	11.48	14.79	5.25	7.08	0.21	
COc1cc2c(cc1C)NC(=O)/C2=C/c1c(Cl)n(C)c2cc(C)c(OC)cc12 [Compound 8]	97.72		77.62	87.10	87.10	77.62	60.26	45.71	91.20	97.72		24	CC50 (full NCI 60 cell panel [1]; [6]): 91.2 µM
COc1cc2c(/C=C3/C(=O)Nc4ccc(Br)cc43)c(Cl)n(C)c2cc1C [Compound 9]	9.33	36.3	8.32	7.08	6.03	4.90	20.89	7.41	13.49	8.91	6.76	1.66	
COc1cc2c(/C=C3/C(=O)Nc4ccc(N(C)C)cc43)c(Cl)n(C)c2cc1C [Compound 10]	91.20		67.61	60.26	70.79	54.95	44.67	67.61	77.62	97.72	69.18		CC50 (full NCI 60 cell panel [1]; [6]): 97.7 µM
COc1cc2c(/C=C3/C(=O)Nc4cc(Cl)ccc43)c(Cl)n(C)c2cc1C [Compound 12]	11.48	49	3.80	1.20	0.95	5.62	1.74	7.08	2.34		15.85		cell cycle distribution: G2/M phase (MCF-7 cells): marked accumulation of MCF-7 cells in the G2/M phase; sub-G1 peak (apoptotic cells) (MCF-7 cells): a notable cell population was observed in a sub-G1-peak; effect on MCF-7 cell growth (total cell number) [2]: blocked MCF-7 cell growth within 48 h; ERK phosphorylation (ERK1/2): decreased ERK phosphorylation; Akt phosphorylation (Akt): only slightly decreased; p53 expression (p53): caused a p53 increase; induction of p53 (densitometry) (p53; 24 h): threefold induction of p53; increase of p21 (densitometry) (p21): about 90%; cellular Bax by immunofluorescence microscopy (Bax; 5 μM, 24 h): considerable Bax accumulation; increase of Bax, densitometric analysis of Western blotting (Bax; n=3, data not shown): 2.8 times
COc1cc2c(/C=C3/C(=O)N(C)c4ccccc43)c(Cl)n(C)c2cc1C [Compound 13]	33.11	77.6	11.48	4.47	8.51	13.18	4.07	14.13	18.20	10.00	10.23	0.32	
COc1cc2c(/C=C3/C(=O)N(C)c4ccc(O)cc43)c(Cl)n(C)c2cc1C [Compound 14]	6.03	33.9	3.39	1.74	3.55	1.70	0.47	7.41	11.75	3.16	4.27	0.1	
COc1cc2c(cc1C)N(C)C(=O)/C2=C/c1c(Cl)n(C)c2cc(C)c(OC)cc12 [Compound 15]	69.18	87.1	52.48	26.92	83.18	36.31	56.23	67.61	60.26	67.61	41.69	14.1	
COc1cc2c(cc1C)N(C)C(=O)/C2=C/c1c(Cl)[nH]c2ccccc12 [Compound 16]	12.30		10.96	7.59	9.33	8.32	7.41	18.20	11.75	21.38	12.88	0.45	effect on MCF-7 cell growth (total cell number) [2]: initially decreased cell proliferation, however after 24 h, the cells recovered and started to grow; ERK phosphorylation (ERK1/2): decreased ERK phosphorylation; maximum tolerated dose (MTD) [3]: 100 mg/kg; p53 expression (p53): caused a p53 increase
CN(C)c1ccc2[nH]c(Cl)c(/C=C3/C(=O)Nc4ccc(Cl)cc43)c2c1 [Compound 18]	10.00	38.9	9.77	5.50	7.24	9.12	17.78	11.22	11.75	13.49	8.13		
CN(C)c1ccc2[nH]c(Cl)c(/C=C3/C(=O)Nc4ccc(O)cc43)c2c1 [Compound 19]	31.62		29.51	36.31	20.42	33.88	13.49	25.70	52.48	53.70	33.88	4.37	
COc1ccc2c(c1)/C(=C\c1c(Cl)[nH]c3ccc(N(C)C)cc13)C(=O)N2 [Compound 20]	15.49	49	12.02	7.94	9.55	8.51	10.23	15.49	15.14	19.05	13.80	2.29	
CC[C@]1(O)C[C@H]2CN(CCc3c([nH]c4ccccc34)[C@@](C(=O)OC)(c3cc4c(cc3OC)N(C=O)[C@H]3[C@@](O)(C(=O)OC)[C@H](OC(C)=O)[C@]5(CC)C=CCN6CC[C@]43[C@@H]65)C2)C1 [Vincristine sulfate, reference compound]	15.85		10.00	6.31	3.98	7.94	15.85	7.94	19.95	6.31	19.95		GI50 (full NCI 60 cell panel [4]): 0.2 µM
